Laboratory results published in ChEMBL document CHEMBL3826891, “Cupriphilic compounds to aid in proteasome inhibition” (Bioorg Med Chem Lett, 2016).
The source made the active and inactive calls. No cut-off for these calls is given here.

Key:
[1] = target: T1, Proteasome Macropain subunit MB1 (Homo sapiens) (UniProt P28074); assay: Inhibition of chymotrypsin like activity of 20S proteasome (unknown origin) using suc-leu-leu-val-tyr-AMC as substrate at 10 uM after 40 mins in presence of nickel by fluorescence assay
T1 sequence (whole entry): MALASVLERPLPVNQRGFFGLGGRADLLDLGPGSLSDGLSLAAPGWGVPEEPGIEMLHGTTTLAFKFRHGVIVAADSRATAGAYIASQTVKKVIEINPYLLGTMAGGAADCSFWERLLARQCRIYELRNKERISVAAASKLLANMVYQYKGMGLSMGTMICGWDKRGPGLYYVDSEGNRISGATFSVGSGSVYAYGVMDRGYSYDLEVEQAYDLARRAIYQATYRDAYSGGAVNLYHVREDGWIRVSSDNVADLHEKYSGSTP
Outline: (§1)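 To test metal selectivity, the chloride of nickel, calcium, iron or zinc replaced copper and was premixed with compound for 40 min with shaking in 50 mM Tris pH 7.6. 20S proteasome and suc-LLVY-AMC were then added and incubated 2 h at 37 °C. Cleavage was read by fluorescence at 340 nm excitation and 460 nm emission.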

[2] = target: T1, Proteasome Macropain subunit MB1 (Homo sapiens); assay: Inhibition of chymotrypsin like activity of 20S proteasome (unknown origin) using suc-leu-leu-val-tyr-AMC as substrate at 10 uM after 40 mins in presence of iron by fluorescence assay; outline: as §1
[3] = target: T1, Proteasome Macropain subunit MB1 (Homo sapiens); assay: Inhibition of chymotrypsin like activity of 20S proteasome (unknown origin) using suc-leu-leu-val-tyr-AMC as substrate at 10 uM after 40 mins in presence of calcium by fluorescence assay; outline: as §1
[4] = target: T1, Proteasome Macropain subunit MB1 (Homo sapiens); assay: Inhibition of chymotrypsin like activity of 20S proteasome (unknown origin) using suc-leu-leu-val-tyr-AMC as substrate at 10 uM after 40 mins in presence of copper by fluorescence assay
[5] = target: T1, Proteasome Macropain subunit MB1 (Homo sapiens); assay: Inhibition of chymotrypsin like activity of 20S proteasome (unknown origin) using suc-leu-leu-val-tyr-AMC as substrate at 10 uM after 40 mins in presence of 1 uM copper by fluorescence assay
Outline: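 Compound in DMSO, final DMSO below 2%, at 10 µM. Premixed with 1 µM copper chloride in 50 mM Tris pH 7.6 for 40 min with gentle shaking to allow chelation. 20S proteasome and suc-Leu-Leu-Val-Tyr-AMC were then added and incubated 2 h at 37 °C. Substrate cleavage rate was read as fluorescence at 340 nm excitation and 460 nm emission.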

[6] = target: T2, Proteasome Macropain subunit MB1 (Homo sapiens, UniProt P28074); assay: Inhibition of chymotrypsin like activity of 20S proteasome (unknown origin) using suc-leu-leu-val-tyr-AMC as substrate after 40 mins in presence of 100 nM copper by fluorescence assay
T2 sequence (P28074 whole entry): T1 sequence (whole entry)
Outline: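 Dose-response format in which compound concentration was varied with copper chloride fixed at 100 nM. Compound and copper were pre-equilibrated 40 min with gentle shaking in 50 mM Tris pH 7.6, final DMSO below 2%. 20S proteasome and suc-LLVY-AMC were added and run 2 h at 37 °C. AMC fluorescence was read at 340/460 nm, and IC50 was taken from the curve.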

inhibition [1]	inhibition [2]	inhibition [3]	inhibition [4]	inhibition [5]	IC50 [6]	SMILES
Active	Active	Active	Active	> 80%	–	OCc1cc(O)c(CO)nn1
Active	Active	Active	Active	> 80%	–	O=C(O)c1ccc(O)c(O)c1
Active	Active	Active	Active	92%	–	CCN(CC)C(=S)SSC(=S)N(CC)CC
Active	Active	Active	Active	> 80%	3 µM	O=C1COc2c1ccc(O)c2O
Active	Active	Active	Active	> 80%	–	NC(=O)SCC(=O)Nc1ccccc1C(=O)O
Active	Active	Active	Active	> 80%	–	O=C1c2c(O)cc(O)cc2OCC1c1ccc(O)cc1 (stereo unspecified)
Active	Active	Active	Active	> 80%	–	O=c1oc2c(cc1O)oc(=O)c1cc(O)c(O)c(O)c12
